Reference: ChEMBL document CHEMBL2150909, “Imidazo[1,2-a]pyridines: orally active positive allosteric modulators of the metabotropic glutamate 2 receptor” (J Med Chem, 2012)

What was measured:
[1] = biological target: T1, Metabotropic glutamate receptor 2 (Homo sapiens, UniProt Q14416); assay: Agonist activity at human mGlu 2 expressed in CHO cells assessed as [35S]GTPgammaS binding by liquid scintillation analysis; format: functional, cell-based
Procedure, shortened: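 Membranes from butyrate-stimulated (5 mM, 24 h) CHO cells expressing human mGlu2. Preincubated 30 min at 30 °C in HEPES pH 7.4 with NaCl, MgCl2, 50 μM GDP and saponin; modulator 0.3 nM–50 μM, no added glutamate. [35S]GTPγS 0.1 nM final, 30 min at 30 °C, filtered, scintillation counted. Nonspecific binding defined with cold GTP; 11 concentrations in duplicate, ≥3 curves.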
Target sequence in this assay (Q14416 whole entry): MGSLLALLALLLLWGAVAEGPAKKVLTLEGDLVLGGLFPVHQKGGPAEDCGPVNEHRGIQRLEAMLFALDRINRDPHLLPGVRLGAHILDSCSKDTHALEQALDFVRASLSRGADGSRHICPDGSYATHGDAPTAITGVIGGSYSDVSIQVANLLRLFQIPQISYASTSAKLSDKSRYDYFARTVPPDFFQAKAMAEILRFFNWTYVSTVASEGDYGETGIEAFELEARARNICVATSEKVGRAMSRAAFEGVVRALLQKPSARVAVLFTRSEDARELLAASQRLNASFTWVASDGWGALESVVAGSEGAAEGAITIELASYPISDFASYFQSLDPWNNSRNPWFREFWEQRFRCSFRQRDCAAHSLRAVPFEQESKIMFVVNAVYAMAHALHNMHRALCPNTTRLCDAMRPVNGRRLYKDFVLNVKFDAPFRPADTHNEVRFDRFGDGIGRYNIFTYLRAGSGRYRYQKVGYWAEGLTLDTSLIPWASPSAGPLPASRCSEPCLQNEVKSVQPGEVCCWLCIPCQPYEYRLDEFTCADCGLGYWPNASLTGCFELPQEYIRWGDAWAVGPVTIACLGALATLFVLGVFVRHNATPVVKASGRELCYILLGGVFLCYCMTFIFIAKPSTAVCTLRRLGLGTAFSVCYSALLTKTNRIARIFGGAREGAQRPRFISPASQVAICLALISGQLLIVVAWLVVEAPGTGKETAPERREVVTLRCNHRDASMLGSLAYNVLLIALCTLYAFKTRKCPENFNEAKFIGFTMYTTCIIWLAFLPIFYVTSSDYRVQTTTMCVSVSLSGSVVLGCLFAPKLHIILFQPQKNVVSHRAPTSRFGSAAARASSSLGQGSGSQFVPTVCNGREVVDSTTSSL

[2] = biological target: T1, Metabotropic glutamate receptor 2; assay: Agonist activity at human mGlu 2 expressed in CHO cells by PAM assay relative to glutamate; format: functional, cell-based
Procedure, shortened: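 The assay measured [35S]GTPγS binding to membranes from CHO cells expressing human mGluR2. Cells were butyrate-stimulated (5 mM, 24 h) before membranes were prepared. Membranes were preincubated for 30 min at 30 °C in HEPES pH 7.4 buffer (NaCl, MgCl2, 50 μM GDP) with compound (0.3 nM–50 μM, 11 concentrations) plus EC25 glutamate. [35S]GTPγS (0.1 nM final) was then added for 30 min at 30 °C. Bound label was collected by filtration and counted. Runs were done at least in triplicate with duplicate points, and a four-parameter logistic fit gave the values.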
Target sequence in this assay (Q14416 19-872 limits assumed): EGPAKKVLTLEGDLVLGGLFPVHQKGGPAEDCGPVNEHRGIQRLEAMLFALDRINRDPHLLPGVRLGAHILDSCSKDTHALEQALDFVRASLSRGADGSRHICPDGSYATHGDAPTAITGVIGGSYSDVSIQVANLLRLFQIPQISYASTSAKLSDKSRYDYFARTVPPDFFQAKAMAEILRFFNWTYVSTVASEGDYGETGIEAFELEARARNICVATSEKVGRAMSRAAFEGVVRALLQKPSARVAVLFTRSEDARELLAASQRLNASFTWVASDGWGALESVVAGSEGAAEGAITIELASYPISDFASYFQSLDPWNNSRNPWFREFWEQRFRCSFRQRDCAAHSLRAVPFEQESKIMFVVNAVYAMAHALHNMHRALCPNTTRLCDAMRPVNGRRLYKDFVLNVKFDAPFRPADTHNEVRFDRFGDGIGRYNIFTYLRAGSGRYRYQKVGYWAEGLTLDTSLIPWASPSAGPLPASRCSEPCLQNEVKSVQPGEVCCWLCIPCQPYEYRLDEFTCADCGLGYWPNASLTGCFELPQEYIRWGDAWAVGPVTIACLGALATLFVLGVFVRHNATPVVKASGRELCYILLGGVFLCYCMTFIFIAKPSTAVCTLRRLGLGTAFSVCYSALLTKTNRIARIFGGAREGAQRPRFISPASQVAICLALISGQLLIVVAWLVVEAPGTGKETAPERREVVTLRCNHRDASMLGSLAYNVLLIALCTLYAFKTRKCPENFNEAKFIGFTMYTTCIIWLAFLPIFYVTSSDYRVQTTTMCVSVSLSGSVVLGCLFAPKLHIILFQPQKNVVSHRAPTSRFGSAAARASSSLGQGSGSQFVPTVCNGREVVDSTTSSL

[3] = Metabolic stability of human liver microsomes assessed as compound metabolized at 5 uM after 15 mins; format: ADME, Microsome; conditions: read-out: Drug metabolism
Procedure, shortened: (§1)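 Test compound at 5 μM incubated 15 min with rat or human liver microsomes; read-out is percent of compound metabolized.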

[4] = Metabolic stability of Sprague-Dawley rat liver microsomes assessed as compound metabolized at 5 uM after 15 mins; format: ADME, Microsome; conditions: read-out: Drug metabolism; procedure, shortened: as §1
[5] = Cmax in Sprague-Dawley rat at 10 mg/kg, po and 2.5 mg/kg, iv; format: ADME, organism-based; conditions: in vivo
Procedure, shortened: (§2)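 Rat PK: compounds formulated in 20% HP-β-CD at pH 4 and given orally and intravenously. Values are geometric means of at least two runs ± SEM.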

[6] = Tmax in Sprague-Dawley rat at 10 mg/kg, po and 2.5 mg/kg, iv; format: ADME, organism-based; conditions: in vivo; procedure, shortened: as §2
[7] = AUC (0 to infinity) in Sprague-Dawley rat at 10 mg/kg, po and 2.5 mg/kg, iv; format: ADME, organism-based; conditions: plasma; procedure, shortened: as §2
[8] = Half life in Sprague-Dawley rat at 10 mg/kg, po and 2.5 mg/kg, iv; format: ADME, organism-based; conditions: in vivo; procedure, shortened: as §2
[9] = Clearance in Sprague-Dawley rat at 10 mg/kg, po and 2.5 mg/kg, iv; format: ADME, organism-based; conditions: in vivo
[10] = Drug uptake in SPF Swiss mouse brain at 10 mg/kg, sc after 1 hr; format: ADME, organism-based; parameters: dose 10 mg/kg, route subcutaneous; conditions: read-out: Drug uptake
Procedure, shortened: (§3)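 Male Swiss SPF mice dosed subcutaneously at 10 mg/kg in 20% HP-β-CD, pH 4. Brain levels measured in ng/g and plasma levels in ng/mL at the stated time, with brain/plasma ratio; geometric mean of at least two runs ± SEM.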

[11] = Drug uptake in SPF Swiss mouse brain at 10 mg/kg, sc after 2 hrs; format: ADME, organism-based; parameters: dose 10 mg/kg, route subcutaneous; conditions: read-out: Drug uptake; procedure, shortened: as §3
[12] = Plasma concentration in SPF Swiss mouse at 10 mg/kg, sc after 1 hr; format: ADME, organism-based; parameters: dose 10 mg/kg, route subcutaneous; procedure, shortened: as §3
[13] = Plasma concentration in SPF Swiss mouse at 10 mg/kg, sc after 2 hrs; format: ADME, organism-based; parameters: dose 10 mg/kg, route subcutaneous; procedure, shortened: as §3
[14] = Ratio of drug level in brain to plasma of SPF Swiss mouse at 10 mg/kg, sc after 1 hr; format: ADME, organism-based; parameters: dose 10 mg/kg, route subcutaneous; conditions: read-out: BPR
Procedure, shortened: (§4)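 Male Swiss SPF mice, single subcutaneous dose of 10 mg/kg in 20% HP-β-CD at pH 4. Brain levels (ng/g) and plasma levels (ng/mL) measured at the stated time after dosing; brain-to-plasma ratio taken from these. Geometric mean of at least two runs ± SEM.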

[15] = Ratio of drug level in brain to plasma of SPF Swiss mouse at 10 mg/kg, sc after 2 hrs; format: ADME, organism-based; parameters: dose 10 mg/kg, route subcutaneous; conditions: read-out: BPR; procedure, shortened: as §4
[16] = Oral bioavailability in Sprague-Dawley rat at 10 mg/kg; format: ADME, organism-based; conditions: in vivo
Procedure, shortened: (§5)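 Male Sprague-Dawley rats given 10 mg/kg orally and/or 1.25 mg/kg intravenously; compound formulated in 20% HP-β-CD at pH 4. Cmax, tmax, AUC0−inf, t1/2, clearance and oral bioavailability F derived from plasma levels; geometric mean of at least two runs ± SEM.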

[17] = Drug uptake in SPF Swiss mouse brain at 10 mg/kg, sc after 4 hrs; format: ADME, organism-based; parameters: dose 10 mg/kg, route subcutaneous; conditions: read-out: Drug uptake; procedure, shortened: as §3
[18] = Plasma concentration in SPF Swiss mouse at 10 mg/kg, sc after 4 hrs; format: ADME, organism-based; parameters: dose 10 mg/kg, route subcutaneous; procedure, shortened: as §3
[19] = Ratio of drug level in brain to plasma of SPF Swiss mouse at 10 mg/kg, sc after 4 hrs; format: ADME, organism-based; parameters: dose 10 mg/kg, route subcutaneous; conditions: read-out: BPR; procedure, shortened: as §4
[20] = Cmax in Sprague-Dawley rat at 10 mg/kg, po and 1.25 mg/kg, iv; format: ADME, organism-based; conditions: in vivo; procedure, shortened: as §5
[21] = Tmax in Sprague-Dawley rat at 10 mg/kg, po and 1.25 mg/kg, iv; format: ADME, organism-based; conditions: in vivo
Procedure, shortened: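 Rat pharmacokinetics in Sprague−Dawley rats: oral 10 mg/kg and intravenous 1.25 mg/kg, formulated in 20% HP-β-CD at pH 4. Plasma profiles used for Cmax, tmax, AUC0−inf and t1/2. Reported as geometric means of at least two runs ± SEM.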

[22] = AUC (0 to infinity) in Sprague-Dawley rat at 10 mg/kg, po and 1.25 mg/kg, iv; format: ADME, organism-based; conditions: plasma; procedure, shortened: as §5
[23] = Half life in Sprague-Dawley rat at 10 mg/kg, po and 1.25 mg/kg, iv; format: ADME, organism-based; conditions: in vivo; procedure, shortened: as §5
[24] = Clearance in Sprague-Dawley rat at 10 mg/kg, po and 1.25 mg/kg, iv; format: ADME, organism-based; conditions: in vivo; procedure, shortened: as §5

EC50 [1] | Emax [2] | metabolised at 0.25 h, 5 µM [3] | metabolised at 0.25 h, 5 µM [4] | concentration at 1 h [10] | concentration at 2 h [11] | concentration at 1 h [12] | concentration at 2 h [13] | Kp at 1 h [14] | Kp at 2 h [15] | bioavailability [16] | SMILES | also measured
501 nM | 442% | 23% | 28% | 704 ng/g | 50 ng/g | 932 ng/mL | 95 ng/mL | 0.8 | 0.5 | 15% | N#Cc1c(-c2ccc3c(ccn3C3CCOCC3)c2)ccn2c(CC(F)(F)F)cnc12 | Cmax [5]: 216 ng/mL; Tmax [6]: 0.5 h; AUC(0-inf) [7]: 281 ng·h/mL; half-life [8]: 0.92 h; clearance [9]: 83.3 mL/min/kg
617 nM | 173% | 29% | 50% |  |  |  |  |  |  |  | N#Cc1c(-c2ccc(OC3CCOCC3)c(Cl)c2)ccn2c(CC(F)(F)F)cnc12 | 
 | 307% | 21% | 36% |  |  |  |  |  |  |  | N#Cc1c(-c2ccc(NC3CCOCC3)c(Cl)c2)ccn2c(CC(F)(F)F)cnc12 | 
1660 nM | 232% | 45% | 100% |  |  |  |  |  |  |  | N#Cc1c(-c2ccc3c(c2)OCCN3)ccn2c(CC(F)(F)F)cnc12 | 
330 nM | 237% | 4% | 15% | 322 ng/g | 469 ng/g | 4170 ng/mL | 4500 ng/mL | 0.1 | 0.1 | 50% | N#Cc1c(-c2ccc3c(ccn3[C@H]3CC[C@H](O)CC3)c2)ccn2c(CC(F)(F)F)cnc12 | Cmax [5]: 1060 ng/mL; Tmax [6]: 1.7 h; AUC(0-inf) [7]: 7520 ng·h/mL; half-life [8]: 2.8 h; clearance [9]: 11.7 mL/min/kg; concentration at 4 h [17]: 280 ng/g; concentration at 4 h [18]: 3860 ng/mL; Kp at 4 h [19]: 0.1
320 nM | 277% | 35% | 49% |  |  |  |  |  |  |  | N#Cc1c(-c2cc(Cl)c3[nH]ccc3c2)ccn2c(CC(F)(F)F)cnc12 | 
 | 200% | 19% | 74% |  |  |  |  |  |  |  | N#Cc1c(-c2cc(Cl)c3c(ccn3CC3CC3)c2)ccn2c(CC(F)(F)F)cnc12 | 
 |  | 23% | 23% | 1840 ng/g | 1530 ng/g | 1040 ng/mL | 893 ng/mL | 1.8 | 1.7 | 27% | N#Cc1c(-c2ccc(Oc3ccccc3)cc2)ccn2c(CC(F)(F)F)cnc12 | Cmax [20]: 274 ng/mL; Tmax [21]: 0.5 h; AUC(0-inf) [22]: 714 ng·h/mL; half-life [23]: 2.1 h; clearance [24]: 56.7 mL/min/kg; concentration at 4 h [17]: 221 ng/g; concentration at 4 h [18]: 114 ng/mL; Kp at 4 h [19]: 1.9
